Source: PubChem BioAssay (several laboratories)
An excerpt weighted towards active compounds, which were near 2.9% of everything screened.
Wee1 stabilizer: blocks degradation of human Wee1 kinase | HeLa Luc-Wee1K328M stability, luciferase luminescence; 100% = proteasome inhibitor MG132 effect | hit rate 1.2% among 220,000 | reporter increase, % at 5 µM;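 active = activation above the mean of all tested compounds plus 3 SD, set per screening run, cut at about 8.8% in these data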;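 note: cells exposed to compound for 20 h before luminescence read; 0% = DMSO alone and 100% = MG132 at 30 µM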
Target sequence (P30291 whole entry K328M): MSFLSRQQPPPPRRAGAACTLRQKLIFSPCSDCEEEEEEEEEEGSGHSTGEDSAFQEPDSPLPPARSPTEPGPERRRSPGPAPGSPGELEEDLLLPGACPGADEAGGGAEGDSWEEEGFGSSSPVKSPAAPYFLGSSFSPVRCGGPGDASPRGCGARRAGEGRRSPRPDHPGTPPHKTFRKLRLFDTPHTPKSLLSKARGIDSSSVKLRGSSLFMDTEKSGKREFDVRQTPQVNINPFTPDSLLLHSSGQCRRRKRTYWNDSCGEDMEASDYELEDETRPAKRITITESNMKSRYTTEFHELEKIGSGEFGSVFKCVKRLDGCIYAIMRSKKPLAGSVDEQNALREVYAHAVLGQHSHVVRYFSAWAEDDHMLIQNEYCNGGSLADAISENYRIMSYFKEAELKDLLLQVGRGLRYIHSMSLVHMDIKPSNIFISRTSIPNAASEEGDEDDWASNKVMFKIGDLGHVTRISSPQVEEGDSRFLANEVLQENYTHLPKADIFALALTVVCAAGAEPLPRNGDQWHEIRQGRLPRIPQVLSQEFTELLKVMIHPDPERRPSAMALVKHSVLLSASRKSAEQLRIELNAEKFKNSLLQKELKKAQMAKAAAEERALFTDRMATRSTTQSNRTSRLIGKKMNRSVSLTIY
AI-2 QS modul: modulators of Vibrio harveyi AI-2 quorum sensing system. hit rate 0.4% among 300,000. activity change, % at 7.5 µM. Vibrio harveyi JMH597 AI-2 luminescence/OD600 ratio, 9 h; active compounds read low; strain lacks LuxN and CqsS sensors; 0 = neutral-control median; in the data active = activity change below about -75%, passing the limit was not always enough; inconclusive = no clear call, values can overlap the other calls;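 note: luminescence divided by OD600 gain over 9 h not by final OD600 alone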
RanGTP-Imp inh: inhibitors of RanGTP-importin-beta interaction, primary screen, biochemical, FRET, CFP-Ran, YFP-importin-beta, homogeneous | cell-free CFP-Ran/YFP-importin-beta FRET ratio | inhibition, % (test concentration not listed) | hit rate 1.1% among 300,000;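 active = more than half of the replicate wells show a fall in the fluorescence ratio signal beyond about 16%, limit read from the data, passing the limit was not always enough; inconclusive = exactly half of the replicate wells pass the set limit; inactive = fewer than half of replicates pass the limit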;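 note: 0% = DMSO wells and 100% = Ran loaded with GDP instead of GTP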
proKLK7 act: activators of human kallikrein-7 zymogen. hit rate 0.9% among 370,000. purified proKLK7, EDANS-DABCYL substrate fluorescence; 100% is mature enzyme control, 0% vehicle. activation, % at 7 µM;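 active = activation above the mean of all tested compounds plus 3 SD, computed per campaign excluding outliers beyond control limits, cut at about 13% in these data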
Runt-SMMHC FRET: inhibitors of human RUNX1 Runt domain binding to CBFb-SMMHC | AID 1434 | inhibition, % at 20 µM | Cerulean-Runt/Venus-CBFb-SMMHC FRET ratio 530/480, 1 h | hit rate 0.74% among 220,000 | Q01196+Q13951;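 active = mean inhibition across duplicate retests at 20 µM reaching about 50%, limit read from the data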;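 note: 0% = DMSO wells and 100% = wells with excess untagged CBFb-SMMHC; inhibitors lower the FRET ratio by blocking Runt binding to CBFb-SMMHC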
Runt-CBFb FRET: blocks binding of human RUNX1 Runt domain to CBFb; Q01196+Q13951; Cerulean-Runt/Venus-CBFb FRET ratio 530/480, 1 h; inhibition, % at 20 µM; hit rate 0.46% among 220,000;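 active = inhibition over about 50% at 20 µM in the single-dose screen, limit read from the data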;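 note: 0% = DMSO wells and 100% = excess unlabeled CBFb competitor control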
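Assay system: Cerulean-tagged RUNX1 Runt domain (FRET donor) fusion protein / Amount: 100 nM each of Venus-CBFb and Cerulean-Runt domain / Medium: Tris buffer pH 7.5 with salts and BSA / Also added: Venus-CBFb 100 nM / Schedule: 1 h complex formation plus 1 h compound treatment, room temperature / Signal: FRET fluorescence / Read-out: loss of energy transfer signal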
Numbers without * were called inactive.

N=C1C(=O)OCC1c1ccccc1NC(=O)CN1CCOCC1 (configuration not stated) was read as Wee1 stabilizer 3, AI-2 QS modul 13, RanGTP-Imp inh 41*, proKLK7 act 4, Runt-SMMHC FRET 3 and Runt-CBFb FRET -3.
O=C(NCc1ccco1)/C(=C/c1ccc(Br)cc1)NC(=O)c1ccco1 was read as AI-2 QS modul 8, RanGTP-Imp inh 23* and proKLK7 act 2.
`COc1ccc(C)cc1NC(=O)c1cc2c(=O)n3ccccc3nc2n1C` gave Wee1 stabilizer -4, AI-2 QS modul 8, proKLK7 act 9, Runt-SMMHC FRET 92* and Runt-CBFb FRET -64.
`CC(=O)NNc1cc(N2CCOCC2)nc(N2CCOCC2)n1` gave Wee1 stabilizer -3, AI-2 QS modul 9, RanGTP-Imp inh 83*, proKLK7 act 1, Runt-SMMHC FRET 86* and Runt-CBFb FRET 49.
For Cc1ccc2nc(-c3ccc(NC(=O)C4CCCO4)cc3)[nH]c2c1 (configuration not stated) the results were Wee1 stabilizer 4, AI-2 QS modul 4, RanGTP-Imp inh 1, proKLK7 act 0, Runt-SMMHC FRET 4 and Runt-CBFb FRET 0.
`CC(=O)Nc1cc(C(=O)O)ccc1S(=O)(=O)c1ccc(C)cc1` gave Wee1 stabilizer 9.2*, AI-2 QS modul 4, RanGTP-Imp inh 3, proKLK7 act 0, Runt-SMMHC FRET 3 and Runt-CBFb FRET -1.
CN1c2ccccc2C(O)=C(C(=S)Nc2ccccc2)S1(=O)=O was read as Wee1 stabilizer -2, AI-2 QS modul 15, RanGTP-Imp inh 8, proKLK7 act 0, Runt-SMMHC FRET 5 and Runt-CBFb FRET 4.
`Cc1ccc(C(c2nnnn2C2CCCC2)N2CCc3ccccc32)cc1` (configuration not stated) gave Wee1 stabilizer 9.1*, AI-2 QS modul 16, RanGTP-Imp inh 1, proKLK7 act 0, Runt-SMMHC FRET 2 and Runt-CBFb FRET 1.
`N=C(N)SCc1cn2ccccc2n1` gave Wee1 stabilizer 8.8*, AI-2 QS modul 1, RanGTP-Imp inh inconclusive, proKLK7 act -1, Runt-SMMHC FRET 4 and Runt-CBFb FRET -1.
For CCN(CC)C(=O)COc1c(-c2ccco2)oc2ccccc2c1=O the results were AI-2 QS modul 14, RanGTP-Imp inh -3 and proKLK7 act 4.
Screening O=C(CSc1nc2ccccc2s1)NC1CCS(=O)(=O)C1 (configuration not stated) returned Wee1 stabilizer 11*, AI-2 QS modul 23, RanGTP-Imp inh -1, proKLK7 act 0, Runt-SMMHC FRET -1 and Runt-CBFb FRET 0.
`CCN1CC=C2C(C#N)=C(N)C(C#N)(C#N)[C@H](c3cccc(OC)c3OC)[C@H]2C1` gave Wee1 stabilizer 1, AI-2 QS modul 9, proKLK7 act 1, Runt-SMMHC FRET 62* and Runt-CBFb FRET 41.
For Cc1cccc(-c2cccc3c4c([nH]c23)[C@@H]2C[C@H](N(C)C(=O)Nc3ccccc3)[C@H]([C@H](C)O)CN2CC4)c1 the results were proKLK7 act 0.
For CC1=[N+](CC(=O)c2ccccc2)CCn2cccc21 the results were Wee1 stabilizer -1, AI-2 QS modul 19, RanGTP-Imp inh 20*, proKLK7 act 6, Runt-SMMHC FRET -39 and Runt-CBFb FRET -16.
Screening Cc1cc(/C=c2/sc3nc4ccccc4n3c2=O)c(C)n1-c1ccccn1 returned Wee1 stabilizer -3, AI-2 QS modul 12, RanGTP-Imp inh 16*, proKLK7 act 0, Runt-SMMHC FRET 6 and Runt-CBFb FRET 8.
For NC(=O)CC(NC(=O)c1ccccc1)c1ccc(NCCN2CCCCC2)c([N+](=O)[O-])c1 (configuration not stated) the results were AI-2 QS modul 19, RanGTP-Imp inh -4 and proKLK7 act 0.
For Cc1ccc(S(=O)(=O)N2CCN(C(=O)CC(C)(C)C)CC2)cc1 the results were Wee1 stabilizer 9.8*, AI-2 QS modul -6, RanGTP-Imp inh -3, proKLK7 act 0, Runt-SMMHC FRET 0 and Runt-CBFb FRET -1.
`C=CCOc1ccc(C2OC34CCCCC3C(C#N)(C#N)C2(C#N)C(=N)O4)cc1` (configuration not stated) gave Wee1 stabilizer 0, AI-2 QS modul 45, RanGTP-Imp inh 46*, Runt-SMMHC FRET 50* and Runt-CBFb FRET 27.
Screening CCN(Cc1ccccc1)c1ccccc1 returned proKLK7 act 0.
`O=C(NCc1ccc2c(c1)OCO2)c1cccnc1` gave Wee1 stabilizer 2, AI-2 QS modul 3, RanGTP-Imp inh 1, proKLK7 act 1, Runt-SMMHC FRET 0 and Runt-CBFb FRET -1.
CCCCCn1c(=N)c(S(=O)(=O)c2ccc(Cl)cc2)cc2c(=O)n3cccc(C)c3nc21 was read as AI-2 QS modul 11 and RanGTP-Imp inh 67*.
Clc1ccc(-c2csc(NCC3CCCO3)n2)cc1 (configuration not stated) was read as proKLK7 act 1.
COCCn1c(SCC(=O)N2CCOCC2)nnc1-c1ccncc1 was read as AI-2 QS modul 28, RanGTP-Imp inh 3 and proKLK7 act 0.
For COc1ccc(C(c2c(O)nc(SC)n(C)c2=O)c2c(O)nc(SC)n(C)c2=O)cc1O the results were Wee1 stabilizer -3, AI-2 QS modul -89*, RanGTP-Imp inh -1, proKLK7 act 0, Runt-SMMHC FRET 2 and Runt-CBFb FRET -4.
Screening COc1ccc(C(=O)Nc2sc(C)c(-c3ccccc3)c2C#N)cc1OC returned Wee1 stabilizer 0, AI-2 QS modul 9, RanGTP-Imp inh 79*, proKLK7 act -2, Runt-SMMHC FRET 6 and Runt-CBFb FRET 2.
For O=C1CCCc2oc3c(c21)CCCC3 the results were Wee1 stabilizer 2, AI-2 QS modul 20, RanGTP-Imp inh 0, proKLK7 act 0, Runt-SMMHC FRET 2 and Runt-CBFb FRET -1.
Screening CSCCC(NS(=O)(=O)c1ccccc1F)C(=O)NCc1ccncc1 (configuration not stated) returned AI-2 QS modul 14, RanGTP-Imp inh -1 and proKLK7 act 0.
Screening O=C(/C=C(\Nc1ccc(Br)c(F)c1)c1ccccc1)c1ccccc1 returned proKLK7 act 0.
